High-throughput results from PubChem.
Hits are enriched below; roughly 1.4% of the tested compounds scored in any of these assays.
Calpain2 inh = calpain II (pig) inhibition. purified calpain II, fluorogenic peptide substrate, 30 min. inhibition, % at 16 µM. 220,000 compounds, 0.37% hits;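 active = inhibition above about 50%, limit read from the data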
FXIIa inh = inhibitors of human coagulation factor XIIa | P00748 | inhibition, % at 5 µM | 220,000 compounds, 0.3% hits | purified FXIIa, Boc-QGR-AMC fluorogenic substrate, 2 h; in the data active = inhibition above about 40%;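 note: 0% = enzyme with no compound and 100% = blank without enzyme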
Target sequence (P00748 20-372 limits assumed): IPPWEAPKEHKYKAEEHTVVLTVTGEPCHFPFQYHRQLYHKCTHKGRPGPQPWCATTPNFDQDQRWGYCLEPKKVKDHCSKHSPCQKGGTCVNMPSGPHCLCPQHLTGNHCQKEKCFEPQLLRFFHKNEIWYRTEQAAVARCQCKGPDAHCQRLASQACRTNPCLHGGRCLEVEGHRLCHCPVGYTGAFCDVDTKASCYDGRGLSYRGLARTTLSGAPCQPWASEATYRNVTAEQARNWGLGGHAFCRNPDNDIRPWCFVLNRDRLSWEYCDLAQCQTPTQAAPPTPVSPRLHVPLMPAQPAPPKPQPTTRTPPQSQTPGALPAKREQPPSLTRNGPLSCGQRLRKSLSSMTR
Target sequence (P00748 373-615 limits assumed): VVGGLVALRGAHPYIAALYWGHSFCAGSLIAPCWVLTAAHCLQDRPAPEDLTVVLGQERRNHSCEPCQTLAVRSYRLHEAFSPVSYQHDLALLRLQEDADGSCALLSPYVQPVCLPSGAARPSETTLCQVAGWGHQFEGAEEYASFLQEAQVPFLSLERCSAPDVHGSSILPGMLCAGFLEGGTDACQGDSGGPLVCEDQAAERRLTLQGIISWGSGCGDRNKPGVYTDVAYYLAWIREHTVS
KLK5 inh = blocks human kallikrein 5 protease activity. recombinant hK5, fluorogenic AMC substrate cleavage. 210,000 compounds, 0.59% hits. inhibition, % at 5 µM. Q9Y337;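 active = inhibition of 40% or more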;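 note: 0% = enzyme controls without compound and 100% = no-enzyme blanks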
thrombin 1536 = thrombin (human) inhibition | alpha-thrombin, Boc-VPR-AMC fluorogenic substrate cleavage | 220,000 compounds, 0.26% hits | inhibition, % at 5 µM | AID 1046 | P00734;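 active = inhibition at or above 40%; inactive = inhibition below 40%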;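 note: 0% = enzyme with no compound and 100% = wells without enzyme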
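System – human alpha-thrombin protein · Reagent – Boc-VPR-AMC substrate, 15 µM final · Compound – 5 µM single dose in 0.2% DMSO · Schedule – reaction at room temperature · Technique – AMC fluorescence at 355 nm excitation and 460 nm emission · Read-out basis – % inhibition relative to enzyme controls and enzyme-free blanks · Control set – no-compound enzyme wells and no-enzyme blanks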
FXIa inh = factor XIa (human) inhibition | P03951 | purified FXIa, Boc-Glu-Ala-Arg-AMC fluorogenic substrate | inhibition, % at 5 µM | 220,000 compounds, 0.14% hits | AID 798;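 active = inhibition of at least 40%; inactive = inhibition below 40%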;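 note: fluorescence of freed AMC excited at 355 nm; 0% = enzyme without compound and 100% = no enzyme blank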
The depositor's hits bear a star; i = inactive; nt = not tested or not shown.

SMILES | Calpain2 inh | FXIIa inh | KLK5 inh | thrombin 1536 | FXIa inh
CCOc1ccc(N(CC(=O)Nc2ccc3c(c2)OCCO3)S(=O)(=O)c2c(C)noc2C)cc1 | 2.8 | 40.8* | 29.8 | 20.7 | 19.4
COc1ccccc1NC(=O)c1sc(NC(=O)c2ccco2)c(C#N)c1C | -37.5 | 6.6 | -6.7 | -3.5 | -9.1
CSc1ccccc1NC(=O)COc1ccccc1C | 69.0* | 3.5 | -1.6 | -4.3 | -5.5
CCCCSc1nnc2c(n1)OC(C(=O)c1ccccc1)Nc1ccccc1-2 (configuration not stated) | 65.1* | 21.0 | -15.4 | 10.8 | 6.3
CCOc1ccc2c(=O)c(Oc3ccccc3)c(C)oc2c1 | 9.5 | 6.9 | 2.9 | -6.5 | -10.3
CS(=O)(=O)N(Cc1ccccc1)c1ccc(C(=O)NC2CCCCC2O)cc1 (configuration not stated) | 18.1 | 106.2* | 14.2 | 17.6 | -4.7
N#Cc1nc(-c2ccccc2F)oc1NCc1ccccc1 | -442.4 | 14.6 | 41.9* | 14.0 | 15.9
Nc1c(-c2ccccc2)c(CSc2nc3ccccc3[nH]2)nn1-c1ccc(Cl)cc1 | 0.1 | 33.2 | 62.0* | 16.6 | 13.6
N#Cc1c(NC(=O)CSc2n[nH]c(Cc3ccccc3)n2)oc(-c2ccccc2)c1-c1ccccc1 | -2.3 | 14.1 | -116.5 | 7.7 | 5.1
COCCNC(=O)CSc1nc2ccc(N3CCOCC3)cc2c(=O)n1Cc1ccc(OC)cc1 | i | -7.0 | 103.1* | 2.7 | -6.0
CCCCNC(=O)c1ccccc1Cl | -13.0 | 8.2 | -1.2 | -3.3 | -4.8
CCOC(=O)CCNC(=O)Nc1ccc2nc(C)n(Cc3cccc(Cl)c3)c(=O)c2c1 | 65.6* | -6.7 | -7.7 | -1.6 | -8.0
Cn1c(C(=O)N2CCCCCC2)cc2c(=O)n(C)c3ccccc3c21 | 12.1 | 19.1 | -13.1 | -0.4 | 4.5
COc1ccc(/C=N\NS(=O)(=O)c2ccc(Cl)cc2)cc1COc1ccccc1[N+](=O)[O-] | 18.9 | 18.7 | 47.3* | 84.8* | 8.0
C=C(C)CN(CC)C(=O)CC1C(=O)NCCN1CC(C)(C)C (configuration not stated) | 0.1 | 6.2 | 0.8 | 44.1* | 4.1
c1csc(-c2nc3ccccc3[nH]2)c1 | -65.8 | 42.8* | 4.3 | 13.3 | 7.4
Cc1cc(C)cc(OCC(=O)NNC(=O)CN2C(=O)c3ccccc3C2=O)c1 | 26.5 | 2.5 | 53.5* | 84.9* | 2.7
O=C1CS/C(=N/N=C/c2ccccc2)N1Cc1ccco1 | 17.0 | 6.1 | 2.1 | 1.4 | 12.6
CC1(C)C(C=C(Cl)Cl)C1C(=O)Nc1ccc([N+](=O)[O-])cc1 (configuration not stated) | 52.7* | 3.0 | -5.0 | -11.2 | -3.7
Cc1cccc(N2C(=O)/C(=C\c3ccc(C(=O)O)cc3)c3ccccc3C2=O)c1 | -79.1 | 9.6 | 0.1 | nt | 3.7
CCCCC(=O)C1=C(N2CCCC2)CC(C)(C)CC1=O | -2.5 | 8.4 | -5.7 | 2.2 | 0.2
Oc1ccc(Cl)cc1/C=C/c1ccc2cccc(O)c2n1 | 16.2 | 39.1 | 33.6 | 48.8* | 33.0
CCCCNC(=O)Cc1coc2ccc3ccccc3c12 | 10.6 | 20.2 | 58.4* | 7.6 | 0.8
Cc1cc(/C(O)=C2\C(=O)C(=O)N(CCN(C)C)C2c2ccncc2)ccc1OCc1ccccc1 (configuration not stated) | 15.3 | 24.4 | 71.5* | 21.3 | 10.9
CC(C)c1nc(SCc2c(F)cccc2Cl)c2c(=O)n(C)c(=O)n(C)c2n1 | 8.4 | 22.6 | 65.0* | 15.3 | 10.0
SMILES | Calpain2 inh | FXIIa inh | KLK5 inh | thrombin 1536 | FXIa inh
O=C(c1ccco1)N(Cc1cccc([N+](=O)[O-])c1)c1ccc(Br)cc1 | 51.7* | 5.9 | nt | -2.6 | 2.2
CC(C)NC(=S)N/N=C/C1=CCC2CC1C2(C)C (configuration not stated) | 51.2* | 15.8 | 13.6 | 0.9 | 7.3
Cn1c(CCNC(=O)c2ccccc2)nc2cc(NC(=O)c3ccco3)ccc21 | -14.5 | 7.0 | -20.2 | -7.0 | -2.4
S=C(NCC1CCCO1)Nc1ccc(Nc2ccccc2)cc1 (configuration not stated) | 28.8 | 25.3 | 40.1* | -3.1 | 29.3
CCc1ccc(Sc2cc(C(=O)NCCN3CCOCC3)c3ccccc3n2)cc1 | -9.4 | 13.6 | -1.8 | -2.1 | 4.8
CCCCn1nnc(NC(=O)COc2ccc(Cl)c(C)c2)n1 | 20.9 | 7.2 | 104.1* | 9.9 | 0.2
CC(c1cccs1)N(C(=O)Nc1ccccc1)C1CCCCC1 (configuration not stated) | -5.6 | 8.1 | -7.9 | 1.2 | 1.1
COc1cccc(C(=O)OCCN2CCOCC2)c1 | 17.3 | 32.1 | 35.5 | -3.0 | 50.7*
FC(F)Sc1ccc(NC(=S)NCc2ccccc2)cc1 | 10.8 | 6.8 | 2.8 | -4.7 | 0.4
O=C(Oc1ccc(Cl)c2cccnc12)C12CC3CC(CC(C3)C1)C2 | 56.3* | -4.6 | 9.9 | -9.1 | -12.7
O=C(c1ccco1)N(Cc1ccccc1)c1cccc([N+](=O)[O-])c1 | 27.3 | 5.2 | 1.8 | -3.3 | -3.8
COc1cccc(C(=O)NNC(=O)CCC(=O)O)c1 | -13.4 | -0.7 | -8.3 | -8.2 | -8.3
CC1(C)Oc2ccc(C(=O)NC3CCCC3)cc2N(CC(=O)NC2CCCC2)C1=O | 30.2 | 63.7* | 10.2 | 1.1 | 20.0
NS(=O)(=O)c1ccc(CCNCc2cc(Br)ccc2OCc2ccccc2F)cc1 | 52.6* | 1.6 | nt | 0.2 | 0.4
CCn1c(C)c(C(C)=O)c(NCc2ccccc2)nc1=S | 6.4 | 14.2 | -4.2 | -2.6 | 2.1
COc1ccc(COC(=O)NC2CCN(S(=O)(=O)c3ccc(OC)cc3)CC2)cc1 | 11.2 | 14.1 | -4.5 | 1.9 | 0.9
CC(Sc1nnnn1-c1ccccc1)C(=O)Nc1ccc(Cl)cn1 (configuration not stated) | 17.1 | 2.2 | 51.5* | 16.1 | 17.4
Cc1cccc(N2C(=O)C3C4CC(C(Br)C4Br)C3C2=O)n1 (configuration not stated) | -22.4 | 10.7 | 0.5 | -5.7 | -2.6
Cc1nc(N2CCN(c3ccccc3)CC2)nc2c1C(=O)CC(c1ccccc1)C2 (configuration not stated) | 10.6 | 13.2 | 8.3 | -2.5 | 3.3
O=C(O)CCCC(=O)Nc1ccc(C(=O)N2CCCCC2)c(Cl)c1 | -5.8 | 6.7 | 26.9 | 2.0 | -1.9
O=C(Nc1cccnc1)C12CC3CC(CC(C3)C1)C2 | -8.7 | 4.7 | -1.8 | -10.6 | -4.0
Cc1ccc2nc(NC(=O)C3CCCN(S(=O)(=O)c4cccc5nsnc45)C3)sc2c1 (configuration not stated) | -267.1 | 45.2* | 31.0 | 15.2 | 17.4
N#Cc1nc(-c2ccccc2F)oc1NCCc1ccccc1 | -194.8 | 7.8 | -3.1 | -5.9 | -3.3
Cc1ccc(-c2cc(C(=O)N/N=C/c3c(C)nn(-c4ccccc4)c3C)[nH]n2)cc1 | -428.7 | 21.7 | -15.8 | -3.0 | 18.4
S=C(NCc1cccs1)NCC1CCCO1 (configuration not stated) | 28.8 | 24.9 | 13.7 | 60.1* | 26.0
CCOC(=O)N1CCN(Cc2nc(N)nc(Nc3ccc(OCC)cc3)n2)CC1 | 7.0 | 4.6 | 0.6 | -1.1 | -5.6
Nc1nc(SCc2ccc(Cl)c(Cl)c2)n[nH]1 | -6.7 | -4.4 | -13.2 | -10.9 | -4.2
Nc1nc(SCC(=O)N2N=C(c3ccc(Cl)cc3)CC2c2ccco2)n[nH]1 (configuration not stated) | 24.8 | 0.2 | -5.2 | -1.9 | -1.1
